Measured values taken from the EternaBench riboswitch data.

Tested on: MS2 coat protein
Experiment: apparent Kd, MS2 coat protein; higher = weaker binding; RNA-MaP array; FMN 200 µM where present
Method in brief: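 SNAP-549-labelled MS2 coat protein, doubled from 0.7 or 1.5 nM to 3 µM, was titrated over designs transcribed by stalled E. coli RNA polymerase on Illumina sequencing-chip clusters. Titrations were run without and then with constant ligand in 100 mM Tris-HCl pH 7.5, 80 mM KCl, 4 mM MgCl2, BSA, DTT, yeast tRNA and Tween-20. The apparent Kd is the median of filtered per-cluster fits to green signal normalised to red-channel RNA signal and control-cluster median Fmax.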

[1] = designed as: OFF switch for flavin mononucleotide, no ligand
[2] = ligand present: flavin mononucleotide, designed as: OFF switch for flavin mononucleotide
[3] = designed as: ON switch for flavin mononucleotide, no ligand
[4] = ligand present: flavin mononucleotide, designed as: ON switch for flavin mononucleotide

Sequence	apparent Kd [1]	apparent Kd [2]	apparent Kd [3]	apparent Kd [4]
AGAGUGUGAGGAUAUAUGGUGCAGAUGAAGGGAUAGAAGGAGUAGAAGGUACAUGAGGAUCACCCAUGUUAGGA	27.4 nM	21.7 nM		
CUUCGUAUAGAGGAUAUAGGAUACUGCGGUGUCCUAGAAGGCUGUACAUGAGGAUCACCCAUGUACUUCAGAUC	12.6 nM	17.9 nM		
CCGUCCUGAGGAUAUCCACCCUCAUACAUGAGGAUCACCCAUGUUCACCUUUGGGUUCCCGGAGAAGGCAGUUUUC	80.2 nM	109 nM		
GGUUGACGACAAUUACAUGAGGAUCACCCAUGUUUUGGGAUGCAGGAUAUGUGGUAUAUUAAUUAACAGAAGGGCAAUAAUUUU			37.3 nM	39.3 nM
GUGUACGCAGGAUAUACAUGAGGAUCACCCAUGUGAAUAAGAUAGAAUAAGAUAAAGUGUAGAAGGGCGAGUGU	35.2 nM	34.9 nM		
AAUCGCAGUGCAGGAUAUCCAAGGUUUGGCGAAGGAGAAGGGCAUGCGACAUGAGGAUCACCCAUGUAAAGUAUGGCGUCCUCU	231 nM	117 nM		
GCCUCACAUGAGGAUCACCCAUGUCAGGAUAUACCCAUCCGGCGCAAUUGCAGCCGUAGUAGAAGGGACAUGCA	21.2 nM	45.8 nM		
GUCCCAGCUGAGGAUAUUAUCUGGCUCGACCGAUAAGAAGGCAGUACAUGAGGAUCACCCAUGUGGUUCGUUCG	31.5 nM	70.7 nM		
UACUAAAAGGAGGAUAUCGUAUCGGAGACGAUACGAGAAGGCUUAACAUGAGGAUCACCCAUGUUCUUCAAUAU	15.8 nM	18.2 nM		
CCUAAGCGAGGAUAUACAUGAGGAUCACCCAUGUCCGCGUUCAUGAGGUUAAGAUCUUGUAGAAGGCGCCAAAA	33 nM	161 nM		
ACAUGAUCAGGAUAUACAUGAGGAUCACCCAUGUUUAUCAAAAAAGGGCCUUCUACAUGUAGAAGGGAUCUUGU	14.8 nM	15.1 nM		
GCCGAAAGUGUGAGGAUAUACCUAUGGAUACAUAGGUAGAAGGCACAUGAGGAUCACCCAUGUUCCUAAACGGC	80.2 nM	421 nM		
AAAAAUAGAGGAUAUACAUGAAAAAAAAAAAAAAAAAAAAAACAUGAGGAUCACCCAUGUAGAAGGCUAAAAAA	45.3 nM	30.3 nM		
GGUGGACAUGAGGAUCACCCAUGUGAGGAUAUCGGCUGGCUAGCGGCGGACGGCUUCUCGAGAAGGCGCAUUGU	57.8 nM	57.1 nM		
CACCGUAACAGAGGAUAUCAAACAUGAGGAUCACCCAUGUAAUAAAUGAGAAUUUCGAAUGUACCUGAGAAGGCUGAAACCGGC	35.6 nM	41.1 nM		
UUGACGGCAGGAUAUACAUGAGGAUCACCCAUGUAAAUUUUUCGUUUAACUUGAAUGUGUAGAAGGGCCAAAAC	22.7 nM	19.5 nM		
CGAGUUUUUGAGAAGGCAUAUUAUAUUAUACCACAUGUUUACAUGAGGAUCACCCAUGUUUCCUAUGAGGAUAUCAGAAUAUCG	11.8 nM	10 nM		
AUUUUACAUGAGGAUCACCCAUGUUUUGGCGGGUCAGGAUAUAGAUCGGAUGAGUUCUGUCUAGAAGGGACAUGUA			77.5 nM	71.6 nM
GGUUGGUAUUACAACGGCCUGAGGGAGGAUAUACAAGGCCGGCGUCGCACAUGAGGAUCACCCAUGUAGAAGGCCCAAGGCCUG	6.97 nM	12 nM		
GCUGACGAUGUAGGAUAUCUCGACGAUAAGUCGAGAGAAGGACAUGAGGAUCACCCAUGUACUCUAACGUCAGCGAGGAAACUC	17.2 nM	18.5 nM		
AGUAUUGUAGGGUAUCCAACAUGAGGAUCACCCAUGUACCAGAGAAGGACCCAGGCAUUGCUUGGGUAGGAUAUCUGCGCAUCA	18.4 nM	193 nM		
